The source made the active and inactive calls. The calls are words filed in the database; no cut-off is given here.
How the values were obtained:
[1] = molecular target: T1, Glycogen synthase kinase-3 (Homo sapiens, UniProt P49840+P49841); test: Inhibition of glycogen synthase kinase-3 (GSK3-beta); type: protein assay
Procedure, shortened: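 GSK-3β (20 nM final) in HEPES pH 7.2 with 10 mM MgCl2, 0.1 mg/mL BSA, 1 mM DTT, 0.3 mg/mL heparin. Substrate 2.8 µM biotinylated phospho-primed GS peptide, with 2.5 µM ATP plus [γ-33P]-ATP. Stopped after 40 min with EDTA. Streptavidin SPA beads added and counted. Reported as pIC50.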

[2] = molecular target: T1, Glycogen synthase kinase-3; test: Stimulation of glycogen synthesis in rat skeletal muscle L6 cells
MDCK = test: Cell permeation in MDCK cells; type: functional, Canis lupus familiaris
[3] = molecular target: T1, Glycogen synthase kinase-3; test: Maximal glycogen synthesis in rat L6 skeletal muscle cells in response to 1 uM insulin; type: functional, cell-based
Procedure, shortened: (§1)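 Rat L6 muscle cells, with glycogen synthesis tracked as 14C-glucose incorporated into glycogen. Maximum glycogen produced by the compound is expressed as a percentage of the maximum produced by 1 µM insulin.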

[4] = molecular target: T1, Glycogen synthase kinase-3; test: Maximal glycogen synthesis in rat L6 skeletal muscle cells in response to 1 uM insulin (inactive); type: functional, cell-based; procedure, shortened: as §1

T1 sequence (P49840 whole entry, looked up): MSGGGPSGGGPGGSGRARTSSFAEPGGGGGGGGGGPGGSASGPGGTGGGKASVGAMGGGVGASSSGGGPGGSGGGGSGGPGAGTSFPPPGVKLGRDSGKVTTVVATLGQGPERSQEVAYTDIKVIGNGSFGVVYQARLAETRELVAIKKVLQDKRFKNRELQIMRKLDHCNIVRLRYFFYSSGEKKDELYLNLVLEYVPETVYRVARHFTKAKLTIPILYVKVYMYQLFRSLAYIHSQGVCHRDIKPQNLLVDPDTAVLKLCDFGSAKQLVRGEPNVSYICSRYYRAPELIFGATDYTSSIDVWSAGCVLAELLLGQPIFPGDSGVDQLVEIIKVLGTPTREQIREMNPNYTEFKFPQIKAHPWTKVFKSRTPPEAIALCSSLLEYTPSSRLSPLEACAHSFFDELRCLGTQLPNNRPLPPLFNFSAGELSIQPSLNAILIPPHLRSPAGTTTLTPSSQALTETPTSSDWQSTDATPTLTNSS
T1 sequence (P49841 whole entry, looked up): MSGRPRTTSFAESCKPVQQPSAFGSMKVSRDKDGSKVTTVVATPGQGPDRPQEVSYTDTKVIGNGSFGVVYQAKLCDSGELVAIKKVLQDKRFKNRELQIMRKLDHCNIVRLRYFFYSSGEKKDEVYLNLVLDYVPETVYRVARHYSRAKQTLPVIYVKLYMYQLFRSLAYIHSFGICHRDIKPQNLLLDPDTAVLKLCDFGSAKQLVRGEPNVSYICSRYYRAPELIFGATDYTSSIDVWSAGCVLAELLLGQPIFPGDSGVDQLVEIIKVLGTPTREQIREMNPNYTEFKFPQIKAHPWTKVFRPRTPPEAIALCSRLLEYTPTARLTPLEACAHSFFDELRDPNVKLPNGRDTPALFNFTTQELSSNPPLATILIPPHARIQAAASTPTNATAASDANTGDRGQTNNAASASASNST

Q: `COc1cccc(-n2ncc3c(N/N=C/c4ccc(S(C)(=O)=O)cc4)ncnc32)c1` [PYRAZOLOPYRIMIDINE 2] was tested. Which “Log IC50” value [1] did it give?
A: -8.6

Q: What about the EC50 [2] of the same molecule?
A: 310 nM

Q: What about the Cell permeation (MDCK) of the same molecule?
A: 16.8 ×10⁻⁶ cm/s

Q: And the Max [3]?
A: 19%

Q: What does the source list for `CN(C)CCNC(=O)c1ccc(/C=N/Nc2ncnc3c2cnn3-c2ccccc2)cc1`?
A: Log IC50 [1]: -7.7; Cell permeation (MDCK): 9.8 ×10⁻⁶ cm/s

Q: How did the “Log IC50” value [1] turn out when `COc1cccc(-n2ncc3c(N/N=C/c4ccc(F)cc4)ncnc32)c1` [GW817396X] was run?
A: -8.1

Q: What about the Max [4] of the same molecule?
A: inactive

Q: What about the Cell permeation (MDCK) of the same molecule?
A: 0.5 ×10⁻⁶ cm/s

Q: Which results are given for `COc1cccc(-n2ncc3c(N/N=C/c4ccc(C(=O)O)cc4)ncnc32)c1`?
A: Log IC50 [1]: -7.5; EC50 [2]: 1880 nM; Cell permeation (MDCK): 6.5 ×10⁻⁶ cm/s; Max [3]: 46%

Q: For `CN(C)CCNC(=O)c1ccc(/C=N/Nc2ncnc3c2cnn3-c2cccc3[nH]cnc23)cc1` [PYRAZOLOPYRIMIDINE 1], which “Log IC50” value [1] is on record?
A: -8.8

Q: And the EC50 [2]?
A: 2330 nM

Q: And the Cell permeation (MDCK)?
A: 1.5 ×10⁻⁶ cm/s

Q: What about the Max [3] of the same molecule?
A: 76%

Q: What does the source list for `O=C(O)c1ccc(/C=N/Nc2ncnc3c2cnn3-c2cccc3[nH]cnc23)cc1`?
A: Log IC50 [1]: -8.3; EC50 [2]: 2730 nM; Cell permeation (MDCK): 1.7 ×10⁻⁶ cm/s; Max [3]: 42%

Q: Which results are given for `C(=N\Nc1ncnc2c1cnn2-c1cccc2[nH]cnc12)/c1ccncc1`?
A: Log IC50 [1]: -8.4; EC50 [2]: 110 nM; Cell permeation (MDCK): 21.2 ×10⁻⁶ cm/s; Max [3]: 45%

Q: Which results are given for `Fc1ccc(/C=N/Nc2ncnc3c2cnn3-c2ccccc2)cc1`?
A: Log IC50 [1]: -6.2; Cell permeation (MDCK): 0.5 ×10⁻⁶ cm/s

Q: Which results are given for `Fc1ccc(/C=N/Nc2ncnc3c2cnn3-c2cccc3[nH]cnc23)cc1`?
A: Log IC50 [1]: -8.2; EC50 [2]: 230 nM; Cell permeation (MDCK): 9.2 ×10⁻⁶ cm/s; Max [3]: 57%

Q: Which “Log IC50” value [1] does the source give for `C(=N\Nc1ncnc2c1cnn2-c1ccccc1)/c1ccncc1` here?
A: -7

Q: What about the EC50 [2] of the same molecule?
A: 1220 nM

Q: What about the Cell permeation (MDCK) of the same molecule?
A: 9.9 ×10⁻⁶ cm/s

Q: What about the Max [3] of the same molecule?
A: 48%

Q: `COc1cccc(-n2ncc3c(N/N=C/c4ccncc4)ncnc32)c1` [GW784752X] was tested. Which EC50 [2] did it give?
A: 220 nM

Q: What about the Cell permeation (MDCK) of the same molecule?
A: 12.7 ×10⁻⁶ cm/s

Q: What about the Max [3] of the same molecule?
A: 37%

Q: `COc1cccc(-n2ncc3c(N/N=C/c4ccc(C(=O)NCCN(C)C)cc4)ncnc32)c1` was tested. Which “Log IC50” value [1] did it give?
A: -7.8

Q: And the EC50 [2]?
A: 4000 nM

Q: What about the Cell permeation (MDCK) of the same molecule?
A: 1.5 ×10⁻⁶ cm/s

Q: And the Max [3]?
A: 26%

Q: How did the “Log IC50” value [1] turn out when `CS(=O)(=O)c1ccc(/C=N/Nc2ncnc3c2cnn3-c2cccc3[nH]cnc23)cc1` was run?
A: -8.3

Q: And the EC50 [2]?
A: 240 nM

Q: And the Cell permeation (MDCK)?
A: 6.1 ×10⁻⁶ cm/s

Q: What about the Max [3] of the same molecule?
A: 54%

Source: ChEMBL document CHEMBL1147547, “Novel GSK-3 inhibitors with improved cellular activity” (Bioorg Med Chem Lett, 2004)
